Reference: ChEMBL document CHEMBL1151472, “In vitro interactions between tacrolimus and azoles against Candida albicans determined by different methods” (2008)

How the values were obtained:
Assay type in all cases: functional
Candida albicans [1] = experiment: Antimicrobial activity against azole-resistant Candida albicans isolate CA10 assessed as growth at 1 ug/ml cotreated with 0.031 ug/ml calcineurin signaling inhibitor tacrolimus after 48 hrs by microdilution checkerboard technique relative to control; parameters: scale not given: the % may be the effect or the level left
Outline: (§1)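 Checkerboard microdilution in RPMI 1640 (pH 7.0, 2% dextrose, 0.165 M MOPS). Azole dilutions run along columns and FK506 along rows, at 4× final concentration. Final inoculum 2.5 × 10^3 CFU/ml from Sabouraud-subcultured cells. Incubated 35°C for 48 h; OD read at 492 nm. Background from microorganism-free plates subtracted. Growth % = well OD / drug-free well OD. Triplicate on different days, values averaged.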

Candida albicans [2] = experiment: Antimicrobial activity against azole-resistant Candida albicans isolate CA10 assessed as growth at 4 ug/ml co-treated with 0.031 ug/ml calcineurin signaling inhibitor tacrolimus after 48 hrs by microdilution checkboard technique relative to control; parameters: scale not given: the % may be the effect or the level left; outline: as §1
Candida albicans [3] = experiment: Antimicrobial activity against azole-resistant Candida albicans isolate CA10 assessed as growth at 0.5 ug/ml cotreated with 0.063 ug/ml calcineurin signaling inhibitor Tacrolimus after 48 hrs by microdilution checkboard technique relative to control; parameters: scale not given: the % may be the effect or the level left
Outline: (§2)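 Checkerboard microdilution in MOPS-buffered RPMI 1640 (pH 7.0, 2% dextrose). Final ranges: azole 0.125–128 μg/ml (FLC) or 0.008–8 μg/ml (ITR, VRC), tacrolimus 0.002–0.125 μg/ml; solvent 1% in single-drug wells. Inoculum 2.5 × 10^3 CFU/ml, 35°C, 48 h. Growth % = background-subtracted OD492 of each well / drug-free well. Triplicate on different days.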

Candida albicans [4] = experiment: Antimicrobial activity against azole-resistant Candida albicans isolate CA10 assessed as growth at 16 ug/ml cotreated with 0.063 ug/ml calcineurin signaling inhibitor tacrolimus after 48 hrs by microdilution checkerboard technique relative to control; parameters: scale not given: the % may be the effect or the level left; outline: as §2
Candida albicans [5] = experiment: Antimicrobial activity against azole-resistant Candida albicans isolate CA10 assessed as growth at 32 ug/ml cotreated with 0.063 ug/ml calcineurin signaling inhibitor Tacrolimus after 48 hrs by microdilution checkboard technique relative to control; parameters: scale not given: the % may be the effect or the level left
Outline: (§3)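 CA10 in RPMI 1640 with 2% dextrose and 0.165 M MOPS, pH 7.0. Checkerboard used twofold dilutions, with azole alone in row H and the drug-free growth control in well H1. Final inoculum was 2.5 × 10^3 CFU/ml, incubated 35°C for 48 h, with OD read at 492 nm. Growth % = background-subtracted well OD / drug-free well OD. Run in triplicate on different days.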

Candida albicans [6] = experiment: Antimicrobial activity against azole-resistant Candida albicans isolate CA10 assessed as growth at 128 ug/ml co-treated with 0.063 ug/ml calcineurin signaling inhibitor tacrolimus after 48 hrs by microdilution checkboard technique relative to control; parameters: scale not given: the % may be the effect or the level left; outline: as §2
Candida albicans [7] = experiment: Antimicrobial activity against azole-resistant Candida albicans isolate CA10 assessed as growth at 0.125 ug/ml co-treated with 0.031 ug/ml calcineurin signaling inhibitor tacrolimus after 48 hrs by microdilution checkboard technique relative to control; parameters: scale not given: the % may be the effect or the level left; outline: as §1
Candida albicans [8] = experiment: Antimicrobial activity against azole-resistant Candida albicans isolate CA10 assessed as growth at 0.125 ug/ml co-treated with 0.016 ug/ml calcineurin signaling inhibitor tacrolimus after 48 hrs by microdilution checkboard technique relative to control; parameters: scale not given: the % may be the effect or the level left; outline: as §2
Candida albicans [9] = experiment: Antimicrobial activity against azole-resistant Candida albicans isolate CA10 assessed as growth at 1 ug/ml cotreated with 0.016 ug/ml calcineurin signaling inhibitor tacrolimus after 48 hrs by microdilution checkerboard technique relative to control; parameters: scale not given: the % may be the effect or the level left; outline: as §2
Candida albicans [10] = experiment: Antimicrobial activity against azole-resistant Candida albicans isolate CA10 assessed as growth at 1 ug/ml cotreated with 0.002 ug/ml calcineurin signaling inhibitor tacrolimus after 48 hrs by microdilution checkerboard technique relative to control; parameters: scale not given: the % may be the effect or the level left; outline: as §2
Candida albicans [11] = experiment: Antimicrobial activity against azole-resistant Candida albicans isolate CA10 assessed as growth at 8 ug/ml cotreated with 0.002 ug/ml calcineurin signaling inhibitor Tacrolimus after 48 hrs by microdilution checkboard technique relative to control; parameters: scale not given: the % may be the effect or the level left; outline: as §3
Candida albicans [12] = experiment: Antimicrobial activity against azole-resistant Candida albicans isolate CA10 assessed as growth at 1 ug/ml cotreated with 0.008 ug/ml calcineurin signaling inhibitor Tacrolimus after 48 hrs by microdilution checkboard technique relative to control; parameters: scale not given: the % may be the effect or the level left; outline: as §2
Candida albicans [13] = experiment: Antimicrobial activity against azole-resistant Candida albicans isolate CA10 assessed as growth at 32 ug/ml co-treated with 0.008 ug/ml calcineurin signaling inhibitor tacrolimus after 48 hrs by microdilution checkboard technique relative to control; parameters: scale not given: the % may be the effect or the level left; outline: as §3
Candida albicans [14] = experiment: Antimicrobial activity against azole-resistant Candida albicans isolate CA10 assessed as growth at 0.25 ug/ml cotreated with 0.004 ug/ml calcineurin signaling inhibitor Tacrolimus after 48 hrs by microdilution checkboard technique relative to control; parameters: scale not given: the % may be the effect or the level left; outline: as §1
Candida albicans [15] = experiment: Antimicrobial activity against azole-resistant Candida albicans isolate CA10 assessed as growth at 0.5 ug/ml cotreated with 0.004 ug/ml calcineurin signaling inhibitor tacrolimus after 48 hrs by microdilution checkerboard technique relative to control; parameters: scale not given: the % may be the effect or the level left; outline: as §2
Candida albicans [16] = experiment: Antimicrobial activity against azole-resistant Candida albicans isolate CA10 assessed as growth at 1 ug/ml cotreated with 0.004 ug/ml calcineurin signaling inhibitor Tacrolimus after 48 hrs by microdilution checkboard technique relative to control; parameters: scale not given: the % may be the effect or the level left; outline: as §2
Candida albicans [17] = experiment: Antimicrobial activity against azole-resistant Candida albicans isolate CA10 assessed as growth at 32 ug/ml co-treated with 0.004 ug/ml calcineurin signaling inhibitor tacrolimus after 48 hrs by microdilution checkboard technique relative to control; parameters: scale not given: the % may be the effect or the level left; outline: as §2
Candida albicans [18] = experiment: Antimicrobial activity against azole-resistant Candida albicans isolate CA10 assessed as growth at 64 ug/ml cotreated with 0.004 ug/ml calcineurin signaling inhibitor Tacrolimus after 48 hrs by microdilution checkboard technique relative to control; parameters: scale not given: the % may be the effect or the level left; outline: as §3
Candida albicans [19] = experiment: Antimicrobial activity against azole-resistant Candida albicans isolate CA10 assessed as growth at 0.031 ug/ml after 48 hrs by microdilution checkerboard technique relative to control; outline: as §1
Candida albicans [20] = experiment: Antimicrobial activity against azole-resistant Candida albicans isolate CA10 assessed as growth at 0.008 ug/ml after 48 hrs by microdilution checkerboard technique relative to control; outline: as §2
Candida albicans [21] = experiment: Antimicrobial activity against azole-resistant Candida albicans isolate CA15 cotreated with calcineurin signaling inhibitor Tacrolimus after 48 hrs by microdilution checkerboard technique; details: isolate CA15, 48 h
Outline: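 Checkerboard microdilution in MOPS-buffered RPMI 1640 (pH 7.0, 2% dextrose) with 2.5 × 10^3 CFU/ml for 48 h at 35°C. Final FK506 was 0.002–0.125 μg/ml. Azole finals were FLC 0.125–128 μg/ml, and ITR and VRC 0.008–8 μg/ml. MIC80 is an 80% OD492 decrease vs drug-free control. Interaction was scored by FICI (synergy ≤0.5, antagonism >4) and by ΔE from triplicates.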

Candida albicans [22] = experiment: Antimicrobial activity against azole-resistant Candida albicans isolate CA10 assessed as growth at 16 ug/ml cotreated with 0.125 ug/ml calcineurin signaling inhibitor tacrolimus after 48 hrs by microdilution checkerboard technique relative to control; parameters: scale not given: the % may be the effect or the level left; outline: as §2

OC(Cn1cncn1)(Cn1cncn1)c1ccc(F)cc1F [FLUCONAZOLE]
Activity (Candida albicans [1]): 17% | Activity (Candida albicans [2]): 16% | Activity (Candida albicans [3]): 13% | Activity (Candida albicans [4]): 7% | Activity (Candida albicans [5]): 1% | Activity (Candida albicans [6]): 5% | Activity (Candida albicans [7]): 36% | Activity (Candida albicans [8]): 38% | Activity (Candida albicans [9]): 24% | Activity (Candida albicans [10]): 50% | Activity (Candida albicans [11]): 38% | Activity (Candida albicans [12]): 25% | Activity (Candida albicans [13]): 25% | Activity (Candida albicans [14]): 42% | Activity (Candida albicans [15]): 38% | Activity (Candida albicans [16]): 29% | Activity (Candida albicans [17]): 30% | Activity (Candida albicans [18]): 27% | Activity (Candida albicans [19]): 93% | Activity (Candida albicans [20]): 96% | MIC (Candida albicans [21]): 0.5 mg/L | Activity (Candida albicans [22]): 3%
